# Experimental data: ChEMBL document CHEMBL4706598 (Eur J Med Chem, 2020)
# The source made the active and inactive calls. The rule behind the calls is not given here.
# What was measured:
# Dipeptidyl peptidase 8 = Dipeptidyl peptidase 8 (Homo sapiens, UniProt Q6V1X1); assay: Inhibition of DPP8 (unknown origin)
# Dipeptidyl peptidase 9 = Dipeptidyl peptidase 9 (Homo sapiens, UniProt Q86TI2); assay: Inhibition of DPP9 (unknown origin)
# HepG2 = assay: Cytotoxicity against human HepG2 cells assessed as reduction in cell viability at 1 to 100 uM measured after 48 hrs by MTT assay; assay type: cell-based; settings: hepg2, 48 h, dose 1-100 µM
# Method in brief: (§1)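 HepG2 cells were exposed to compound at a range of concentrations for 48 h. Viability was measured by MTT assay. Mean ± SD, n = 3.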
# Dipeptidyl peptidase 4 = Dipeptidyl peptidase 4 (Homo sapiens, UniProt P27487); assay: Inhibition of DPP4 in human Caco-2 cells using AP-AFC as substrate preincubated with enzyme for 10 mins followed by substrate addition and measured after 10 mins by fluorescence based analysis; assay type: cell-based
# Chain of Dipeptidyl peptidase 4 (P27487 whole entry): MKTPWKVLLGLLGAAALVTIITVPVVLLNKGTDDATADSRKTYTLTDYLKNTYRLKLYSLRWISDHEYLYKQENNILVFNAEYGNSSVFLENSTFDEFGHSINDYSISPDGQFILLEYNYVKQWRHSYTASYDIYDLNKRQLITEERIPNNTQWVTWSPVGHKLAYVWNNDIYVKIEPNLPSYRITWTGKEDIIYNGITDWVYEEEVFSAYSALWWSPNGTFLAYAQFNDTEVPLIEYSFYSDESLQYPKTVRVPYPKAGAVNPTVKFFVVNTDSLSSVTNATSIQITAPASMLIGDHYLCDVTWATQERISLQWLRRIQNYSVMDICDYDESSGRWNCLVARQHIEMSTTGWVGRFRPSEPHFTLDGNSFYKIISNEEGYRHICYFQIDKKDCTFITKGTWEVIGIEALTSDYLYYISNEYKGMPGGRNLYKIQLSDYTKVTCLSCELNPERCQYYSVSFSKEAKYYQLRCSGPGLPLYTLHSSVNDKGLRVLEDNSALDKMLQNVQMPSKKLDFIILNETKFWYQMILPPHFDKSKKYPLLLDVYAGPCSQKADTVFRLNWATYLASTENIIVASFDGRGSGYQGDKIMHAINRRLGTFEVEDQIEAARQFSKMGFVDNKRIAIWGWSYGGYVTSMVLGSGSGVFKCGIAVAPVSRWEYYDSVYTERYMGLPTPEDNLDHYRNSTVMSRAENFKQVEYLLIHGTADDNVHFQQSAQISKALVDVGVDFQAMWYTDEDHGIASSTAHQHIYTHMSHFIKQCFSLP
# Mus musculus [1] = assay: Anti-Hyperglycemic activity in high fat diet-fed/streptozotocin-induced type 2 diabetic mellitus C57BL/6 mouse model assessed as blood glucose level at 10 mg/kg, ip administered 30 mins prior to glucose challenge and measured after 0.5 hrs by IPGTT (reference value: 12.3 to 15.3 mM); assay type: functional; settings: time 60 min, 1 h
# Method in brief: (§2)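 Male C57BL/6 mice made type 2 diabetic by high-fat diet plus streptozotocin. Each received a single intraperitoneal dose (1, 5 or 10 mg/kg) 30 min before an intraperitoneal glucose challenge. Blood glucose was read at 0, 0.5, 1, 1.5 and 2 h. Results are mean ± SD, n = 4.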
# Mus musculus [2] = assay: Anti-Hyperglycemic activity in high fat diet-fed/streptozotocin-induced type 2 diabetic mellitus C57BL/6 mouse model assessed as blood glucose level at 10 mg/kg, ip administered 30 mins prior to glucose challenge and measured after 1 hrs by IPGTT (reference value: 12.3 to 15.3 mM); assay type: functional; settings: time 90 min, 1.5 h; method in brief: as §2
# Mus musculus [3] = assay: Anti-Hyperglycemic activity in high fat diet-fed/streptozotocin-induced type 2 diabetic mellitus C57BL/6 mouse model assessed as blood glucose level at 10 mg/kg, ip administered 30 mins prior to glucose challenge and measured after 1.5 hrs by IPGTT (reference value: 12.3 to 15.3 mM); assay type: functional; settings: time 120 min, 2 h; method in brief: as §2
# Mus musculus [4] = assay: Anti-Hyperglycemic activity in high fat diet-fed/streptozotocin-induced type 2 diabetic mellitus C57BL/6 mouse model assessed as blood glucose level at 10 mg/kg, ip administered 30 mins prior to glucose challenge and measured after 2 hrs by IPGTT (reference value: 12.3 to 15.3 mM); assay type: functional; settings: time 150 min, 2.5 h; method in brief: as §2
# Mus musculus [5] = assay: Anti-Hyperglycemic activity in high fat diet-fed/streptozotocin-induced type 2 diabetic mellitus C57BL/6 mouse model assessed as reduction in AUC(0 to 120 mins) of blood glucose level at 10 mg/kg, ip administered 30 mins prior to glucose challenge and measured after 120 mins by IGTT; assay type: functional; settings: C57BL/6, ip, 2.5 h, time 150 min
# Method in brief: (§3)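 Glucose tolerance tests (intraperitoneal or oral) in HFD/STZ type 2 diabetic male C57BL/6 mice. Glucose AUC was calculated over 0–120 min. Percent reduction came from AUC normalised to saline-challenged controls. Mean ± SD, n = 4. Statistics: one-way ANOVA with LSD post-test.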
# Mus musculus [6] = assay: Anti-Hyperglycemic activity in high fat diet-fed/streptozotocin-induced type 2 diabetic mellitus C57BL/6 mouse model assessed as reduction in blood glucose level at 10 mg/kg/day for 14 days and measured on day 14; assay type: functional; settings: C57BL/6, 336 h, time 14 day
# Method in brief: (§4)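 HFD/STZ-induced type 2 diabetic male C57BL/6 mice were dosed at 10 mg/kg/day for 14 days. Plasma glucose was tracked over the treatment period and compared with diabetic controls. Mean ± SD of 4 mice. Statistics: one-way ANOVA with LSD post-test.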
# Mus musculus [7] = assay: Anti-Hyperglycemic activity in high fat diet-fed/streptozotocin-induced type 2 diabetic mellitus C57BL/6 mouse model assessed as reduction in blood glucose level at 10 mg/kg/day for 14 days and measured on day 5; assay type: functional, organism-based; settings: time 5.0 day; method in brief: as §4
# [8] = Cytotoxicity against human HepG2 cells assessed as cell viability at 100 uM measured after 48 hrs by MTT assay; assay type: cell-based; settings: read-out: Activity; method in brief: as §1
# Mus musculus [9] = assay: Anti-Hyperglycemic activity in high fat diet-fed/streptozotocin-induced type 2 diabetic mellitus C57BL/6 mouse model assessed as blood glucose level at 1 mg/kg, ip administered 30 mins prior to glucose challenge and measured after 0.5 hrs by IPGTT (reference value: 12.7 +/- 0.7 mM); assay type: functional; settings: time 60 min; method in brief: as §2
# Mus musculus [10] = assay: Anti-Hyperglycemic activity in high fat diet-fed/streptozotocin-induced type 2 diabetic mellitus C57BL/6 mouse model assessed as blood glucose level at 1 mg/kg, ip administered 30 mins prior to glucose challenge and measured after 1 hr by IPGTT (reference value: 12.7 +/- 0.7 mM); assay type: functional; settings: time 90 min, 1.5 h; method in brief: as §2
# Mus musculus [11] = assay: Anti-Hyperglycemic activity in high fat diet-fed/streptozotocin-induced type 2 diabetic mellitus C57BL/6 mouse model assessed as blood glucose level at 1 mg/kg, ip administered 30 mins prior to glucose challenge and measured after 1.5 hrs by IPGTT (reference value: 12.7 +/- 0.7 mM); assay type: functional; settings: time 120 min, 2 h; method in brief: as §2
# Mus musculus [12] = assay: Anti-Hyperglycemic activity in high fat diet-fed/streptozotocin-induced type 2 diabetic mellitus C57BL/6 mouse model assessed as blood glucose level at 1 mg/kg, ip administered 30 mins prior to glucose challenge and measured after 2 hrs by IPGTT (reference value: 12.7 +/- 0.7 mM); assay type: functional; settings: time 150 min, 2.5 h; method in brief: as §2
# Mus musculus [13] = assay: Anti-Hyperglycemic activity in high fat diet-fed/streptozotocin-induced type 2 diabetic mellitus C57BL/6 mouse model assessed as blood glucose level at 5 mg/kg, ip administered 30 mins prior to glucose challenge and measured after 0.5 hrs by IPGTT (reference value: 13.4 +/- 1.1 mM); assay type: functional; settings: time 60 min, 1 h; method in brief: as §2
# Mus musculus [14] = assay: Anti-Hyperglycemic activity in high fat diet-fed/streptozotocin-induced type 2 diabetic mellitus C57BL/6 mouse model assessed as blood glucose level at 5 mg/kg, ip administered 30 mins prior to glucose challenge and measured after 1 hr by IPGTT (reference value: 13.4 +/- 1.1 mM); assay type: functional; settings: time 90 min, 1.5 h; method in brief: as §2
# Mus musculus [15] = assay: Anti-Hyperglycemic activity in high fat diet-fed/streptozotocin-induced type 2 diabetic mellitus C57BL/6 mouse model assessed as blood glucose level at 5 mg/kg, ip administered 30 mins prior to glucose challenge and measured after 1.5 hrs by IPGTT (reference value: 13.4 +/- 1.1 mM); assay type: functional; settings: time 120 min, 2 h; method in brief: as §2
# Mus musculus [16] = assay: Anti-Hyperglycemic activity in high fat diet-fed/streptozotocin-induced type 2 diabetic mellitus C57BL/6 mouse model assessed as blood glucose level at 5 mg/kg, ip administered 30 mins prior to glucose challenge and measured after 2 hrs by IPGTT (reference value: 13.4 +/- 1.1 mM); assay type: functional; settings: time 150 min, 2.5 h; method in brief: as §2
# Mus musculus [17] = assay: Anti-Hyperglycemic activity in high fat diet-fed/streptozotocin-induced type 2 diabetic mellitus C57BL/6 mouse model assessed as blood glucose level at 10 mg/kg, po administered 30 mins prior to glucose challenge and measured after 30 mins by OGTT (reference value: 15.8 +/-4.5 mM); assay type: functional; settings: time 60 min, 1 h
# Mus musculus [18] = assay: Anti-Hyperglycemic activity in high fat diet-fed/streptozotocin-induced type 2 diabetic mellitus C57BL/6 mouse model assessed as blood glucose level at 10 mg/kg, po administered 30 mins prior to glucose challenge and measured after 60 mins by OGTT (reference value: 15.8 +/-4.5 mM); assay type: functional; settings: time 90 min, 1.5 h
# Mus musculus [19] = assay: Anti-Hyperglycemic activity in high fat diet-fed/streptozotocin-induced type 2 diabetic mellitus C57BL/6 mouse model assessed as blood glucose level at 10 mg/kg, po administered 30 mins prior to glucose challenge and measured after 90 mins by OGTT (reference value: 15.8 +/-4.5 mM); assay type: functional; settings: time 120 min, 2 h
# Mus musculus [20] = assay: Anti-Hyperglycemic activity in high fat diet-fed/streptozotocin-induced type 2 diabetic mellitus C57BL/6 mouse model assessed as blood glucose level at 10 mg/kg, po administered 30 mins prior to glucose challenge and measured after 120 mins by OGTT (reference value: 15.8 +/-4.5 mM); assay type: functional; settings: time 150 min, 2.5 h
# Mus musculus [21] = assay: Anti-Hyperglycemic activity in high fat diet-fed/streptozotocin-induced type 2 diabetic mellitus C57BL/6 mouse model assessed as reduction in AUC(0 to 120 mins) of blood glucose level at 1 mg/kg, ip administered 30 mins prior to glucose challenge and measured after 120 mins by IGTT; assay type: functional; settings: C57BL/6, ip, 2.5 h, time 150 min; method in brief: as §3
# Mus musculus [22] = assay: Anti-Hyperglycemic activity in high fat diet-fed/streptozotocin-induced type 2 diabetic mellitus C57BL/6 mouse model assessed as reduction in AUC(0 to 120 mins) of blood glucose level at 5 mg/kg, ip administered 30 mins prior to glucose challenge and measured after 120 mins by IGTT; assay type: functional; settings: C57BL/6, ip, 2.5 h, time 150 min; method in brief: as §3
# Mus musculus [23] = assay: Anti-Hyperglycemic activity in high fat diet-fed/streptozotocin-induced type 2 diabetic mellitus C57BL/6 mouse model assessed as reduction in AUC(0 to 120 mins) of blood glucose level at 10 mg/kg, po administered 30 mins prior to glucose challenge and measured after 120 mins by OGTT; assay type: functional; settings: C57BL/6, po, 2.5 h, time 150 min; method in brief: as §3
# Chain of Dipeptidyl peptidase 9 (Q86TI2 whole entry): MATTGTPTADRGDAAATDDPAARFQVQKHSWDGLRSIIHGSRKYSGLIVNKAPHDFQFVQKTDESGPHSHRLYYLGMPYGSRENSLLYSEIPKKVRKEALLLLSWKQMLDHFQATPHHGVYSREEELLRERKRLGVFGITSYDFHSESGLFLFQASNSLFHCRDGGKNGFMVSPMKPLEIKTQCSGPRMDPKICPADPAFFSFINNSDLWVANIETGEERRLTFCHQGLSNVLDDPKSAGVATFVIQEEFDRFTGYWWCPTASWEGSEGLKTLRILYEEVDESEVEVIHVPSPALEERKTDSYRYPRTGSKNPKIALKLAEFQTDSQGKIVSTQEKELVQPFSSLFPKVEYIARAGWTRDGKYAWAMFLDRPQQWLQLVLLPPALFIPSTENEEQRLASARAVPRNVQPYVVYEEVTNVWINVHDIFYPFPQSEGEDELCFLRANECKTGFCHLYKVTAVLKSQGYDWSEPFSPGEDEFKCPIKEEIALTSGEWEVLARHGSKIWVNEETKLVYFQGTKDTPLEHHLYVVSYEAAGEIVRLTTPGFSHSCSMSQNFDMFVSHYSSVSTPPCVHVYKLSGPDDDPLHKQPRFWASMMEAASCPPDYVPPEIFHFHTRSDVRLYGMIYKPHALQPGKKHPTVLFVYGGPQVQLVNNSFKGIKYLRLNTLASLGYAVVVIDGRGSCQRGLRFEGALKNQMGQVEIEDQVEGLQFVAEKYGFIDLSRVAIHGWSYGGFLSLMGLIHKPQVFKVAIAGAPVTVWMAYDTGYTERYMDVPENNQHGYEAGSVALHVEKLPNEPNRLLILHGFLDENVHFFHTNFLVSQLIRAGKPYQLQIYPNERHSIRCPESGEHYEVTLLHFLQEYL
# Chain of Dipeptidyl peptidase 8 (Q6V1X1 whole entry): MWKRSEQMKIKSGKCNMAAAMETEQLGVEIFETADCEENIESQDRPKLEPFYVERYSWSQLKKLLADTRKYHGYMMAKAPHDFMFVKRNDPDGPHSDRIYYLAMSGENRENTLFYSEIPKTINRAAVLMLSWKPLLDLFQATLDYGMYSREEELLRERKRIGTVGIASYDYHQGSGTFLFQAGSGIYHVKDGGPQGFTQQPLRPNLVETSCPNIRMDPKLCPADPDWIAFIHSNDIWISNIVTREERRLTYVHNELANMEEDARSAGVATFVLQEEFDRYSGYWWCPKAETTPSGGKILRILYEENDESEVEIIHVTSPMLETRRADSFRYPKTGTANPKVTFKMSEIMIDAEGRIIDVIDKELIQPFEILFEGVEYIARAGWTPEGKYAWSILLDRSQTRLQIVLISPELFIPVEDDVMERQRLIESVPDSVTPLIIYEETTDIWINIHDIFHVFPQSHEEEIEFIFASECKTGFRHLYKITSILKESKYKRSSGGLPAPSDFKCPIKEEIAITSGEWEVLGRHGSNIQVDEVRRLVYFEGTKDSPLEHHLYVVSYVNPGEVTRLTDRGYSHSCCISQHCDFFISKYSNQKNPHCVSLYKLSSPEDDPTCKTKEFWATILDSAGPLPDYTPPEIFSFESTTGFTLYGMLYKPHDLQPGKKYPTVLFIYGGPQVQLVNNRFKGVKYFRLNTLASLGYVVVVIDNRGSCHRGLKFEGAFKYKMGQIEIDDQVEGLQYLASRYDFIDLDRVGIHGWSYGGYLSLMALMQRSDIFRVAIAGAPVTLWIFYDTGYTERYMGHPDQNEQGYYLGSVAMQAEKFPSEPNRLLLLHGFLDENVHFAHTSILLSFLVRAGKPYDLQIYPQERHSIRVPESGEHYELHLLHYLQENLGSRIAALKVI
smiles,measurement,setting,value
Clc1ccc(Nc2cc(N3CCNCC3)nc3ccnn23)c(Cl)c1,IC50,Dipeptidyl peptidase 8,> 100 µM
same,IC50,Dipeptidyl peptidase 9,> 100 µM
same,Activity,HepG2,Toxic
N[C@@H]1CCCN(c2cc(NCc3ccccc3)n3nccc3n2)C1,IC50,Dipeptidyl peptidase 8,> 100 µM
same,IC50,Dipeptidyl peptidase 9,> 100 µM
same,Activity,HepG2,Toxic
N[C@@H]1CCCN(c2cc(Nc3cc(Cl)ccn3)n3nccc3n2)C1,IC50,Dipeptidyl peptidase 8,> 50 µM
same,IC50,Dipeptidyl peptidase 9,> 50 µM
CC(C)(C)Nc1cc(NC(C)(C)C)n2nccc2n1,IC50,Dipeptidyl peptidase 4,> 100 µM
Clc1ccc(CCNc2cc(N3CCNCC3)nc3ccnn23)c(Cl)c1,IC50,Dipeptidyl peptidase 8,> 100 µM
same,IC50,Dipeptidyl peptidase 9,> 100 µM
same,Activity,HepG2,Toxic
Cc1ccc(Nc2cc(N3CCNCC3)nc3ccnn23)c(C)c1,IC50,Dipeptidyl peptidase 8,> 100 µM
same,IC50,Dipeptidyl peptidase 9,> 100 µM
N[C@@H]1CCCN(c2cc(Nc3ccccc3Cl)n3nccc3n2)C1,IC50,Dipeptidyl peptidase 8,> 100 µM
same,IC50,Dipeptidyl peptidase 9,> 100 µM
Cn1c(=O)cc(N2CCC[C@@H](N)C2)n(Cc2ccccc2C#N)c1=O [ALOGLIPTIN],Activity,Mus musculus [1],22.9 mM
same,Activity,Mus musculus [2],17.4 mM
same,Activity,Mus musculus [3],16.3 mM
same,Activity,Mus musculus [4],15 mM
same,inhibition in vivo at 10 mg/kg,Mus musculus [5],30%
same,inhibition in vivo at 10 mg/kg/day,Mus musculus [6],57%
same,Activity,Mus musculus [7],inactive
Cc1ccnc(Nc2cc(N3CCNCC3)nc3ccnn23)c1,IC50,Dipeptidyl peptidase 8,> 100 µM
same,IC50,Dipeptidyl peptidase 9,> 100 µM
Cc1ccc(Nc2cc(N3CCC[C@@H](N)C3)nc3ccnn23)c(C)c1,IC50,Dipeptidyl peptidase 8,> 100 µM
same,IC50,Dipeptidyl peptidase 9,> 100 µM
O=[N+]([O-])c1ccccc1Nc1cc(N2CCNCC2)nc2ccnn12,IC50,Dipeptidyl peptidase 8,> 100 µM
same,IC50,Dipeptidyl peptidase 9,> 100 µM
Fc1ccc(CNc2cc(N3CCNCC3)nc3ccnn23)c(F)c1,IC50,Dipeptidyl peptidase 8,> 50 µM
same,IC50,Dipeptidyl peptidase 9,> 50 µM
same,Activity,HepG2,Non-Toxic
same,"viability at 48 h, 100 µM",[8],90%
same,Activity,Mus musculus [9],25.7 mM
same,Activity,Mus musculus [10],18.6 mM
same,Activity,Mus musculus [11],17.9 mM
same,Activity,Mus musculus [12],14.8 mM
same,Activity,Mus musculus [13],23.4 mM
same,Activity,Mus musculus [14],18.5 mM
same,Activity,Mus musculus [15],17.4 mM
same,Activity,Mus musculus [16],15.1 mM
same,Activity,Mus musculus [1],16.2 mM
same,Activity,Mus musculus [2],14.4 mM
same,Activity,Mus musculus [3],13 mM
same,Activity,Mus musculus [4],10.9 mM
same,Activity,Mus musculus [17],26.7 mM
same,Activity,Mus musculus [18],19.1 mM
same,Activity,Mus musculus [19],18.5 mM
same,Activity,Mus musculus [20],15.6 mM
same,inhibition in vivo at 1 mg/kg,Mus musculus [21],26%
same,inhibition in vivo at 5 mg/kg,Mus musculus [22],28%
same,inhibition in vivo at 10 mg/kg,Mus musculus [5],47%
same,inhibition in vivo at 10 mg/kg,Mus musculus [23],22%
same,inhibition in vivo at 10 mg/kg/day,Mus musculus [6],46%
same,Activity,Mus musculus [7],inactive
N[C@@H]1CCCN(c2cc(NCCc3ccc(Cl)cc3Cl)n3nccc3n2)C1,IC50,Dipeptidyl peptidase 8,> 100 µM
same,IC50,Dipeptidyl peptidase 9,> 100 µM
Cc1ccc(Nc2cc(N3CCC[C@@H](N)C3)nc3ccnn23)c(N)c1,IC50,Dipeptidyl peptidase 8,> 100 µM
same,IC50,Dipeptidyl peptidase 9,> 100 µM
Fc1ccc(Nc2cc(N3CCNCC3)nc3ccnn23)c(F)c1,IC50,Dipeptidyl peptidase 8,> 100 µM
same,IC50,Dipeptidyl peptidase 9,> 100 µM
c1cc2nc(N3CCOCC3)cc(Nc3cc[nH]n3)n2n1,IC50,Dipeptidyl peptidase 4,> 100 µM
Cc1ccnc(Nc2cc(N3CCC[C@@H](N)C3)nc3ccnn23)c1,IC50,Dipeptidyl peptidase 8,> 100 µM
same,IC50,Dipeptidyl peptidase 9,> 100 µM
CN(c1ccccc1)c1cc(N2CCC[C@@H](N)C2)nc2ccnn12,IC50,Dipeptidyl peptidase 4,> 100 µM
N[C@@H]1CCCN(c2cc(NCc3ccc(O)cc3)n3nccc3n2)C1,IC50,Dipeptidyl peptidase 8,> 50 µM
same,IC50,Dipeptidyl peptidase 9,> 50 µM
N[C@@H]1CCCN(c2cc(NCc3ccc(Cl)cc3Cl)n3nccc3n2)C1,IC50,Dipeptidyl peptidase 8,> 100 µM
same,IC50,Dipeptidyl peptidase 9,> 100 µM
